Key:
Type in all cases: ADME, organism-based
Liver [1] = assay: Biodistribution in NMRI mouse liver assessed per gram of tissue at 3.7 MBq/mL, iv after 60 mins by gamma counting; conditions: in vivo, 1 h
Method in brief: (§1)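 Male NMRI mice (30-40 g) anaesthetised with 0.1 mL ip Hypnorm (fentanyl citrate 63 µg/mL, fluanisone 2 mg/mL). Each received 0.1 mL of HPLC-purified 18F tracer, diluted in 0.9% NaCl to 3.7 MBq/mL (ethanol ≤10%, THF ≤0.02%), via tail vein. Killed by decapitation at 2 or 60 min; blood and organs weighed and γ-counted. Background-corrected, expressed as %ID or %ID/g.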

[2] = Biodistribution in NMRI mouse spleen/pancreas at 3.7 MBq/mL, iv after 2 mins by gamma counting; conditions: in vivo; method in brief: as §1
Cerebellum [3] = assay: Biodistribution in NMRI mouse cerebellum at 3.7 MBq/mL, iv after 60 mins by gamma counting; conditions: in vivo, 1 h; method in brief: as §1
Liver [4] = assay: Biodistribution in NMRI mouse liver at 3.7 MBq/mL, iv after 2 mins by gamma counting; conditions: in vivo; method in brief: as §1
Cerebellum [5] = assay: Biodistribution in NMRI mouse cerebellum at 3.7 MBq/mL, iv after 2 mins by gamma counting; conditions: in vivo; method in brief: as §1
Lung [6] = assay: Biodistribution in NMRI mouse lung assessed per gram of tissue at 3.7 MBq/mL, iv after 2 mins by gamma counting; conditions: in vivo; method in brief: as §1
[7] = Biodistribution in NMRI mouse spleen/pancreas at 3.7 MBq/mL, iv after 60 mins by gamma counting; conditions: in vivo, 1 h; method in brief: as §1
Cerebellum [8] = assay: Biodistribution in NMRI mouse cerebellum assessed per gram of tissue at 3.7 MBq/mL, iv after 2 mins by gamma counting; conditions: in vivo; method in brief: as §1
[9] = Biodistribution in NMRI mouse spleen/pancreas assessed per gram of tissue at 3.7 MBq/mL, iv after 2 mins by gamma counting; conditions: in vivo; method in brief: as §1
Blood [10] = assay: Biodistribution in NMRI mouse blood at 3.7 MBq/mL, iv after 60 mins by gamma counting; conditions: in vivo, 1 h; method in brief: as §1
Kidney [11] = assay: Biodistribution in NMRI mouse kidney assessed per gram of tissue at 3.7 MBq/mL, iv after 60 mins by gamma counting; conditions: in vivo, 1 h; method in brief: as §1
Kidney [12] = assay: Biodistribution in NMRI mouse kidney assessed per gram of tissue at 3.7 MBq/mL, iv after 2 mins by gamma counting; conditions: in vivo; method in brief: as §1
Kidney [13] = assay: Biodistribution in NMRI mouse kidney at 3.7 MBq/mL, iv after 2 mins by gamma counting; conditions: in vivo; method in brief: as §1
Blood [14] = assay: Biodistribution in NMRI mouse blood assessed per gram of tissue at 3.7 MBq/mL, iv after 2 mins by gamma counting; conditions: in vivo; method in brief: as §1
Kidney [15] = assay: Biodistribution in NMRI mouse kidney at 3.7 MBq/mL, iv after 60 mins by gamma counting; conditions: in vivo, 1 h; method in brief: as §1
Heart [16] = assay: Biodistribution in NMRI mouse heart at 3.7 MBq/mL, iv after 60 mins by gamma counting; conditions: in vivo, 1 h; method in brief: as §1
Lung [17] = assay: Biodistribution in NMRI mouse lung at 3.7 MBq/mL, iv after 60 mins by gamma counting; conditions: in vivo, 1 h; method in brief: as §1
[18] = Biodistribution in NMRI mouse cerebrum assessed per gram of tissue at 3.7 MBq/mL, iv after 2 mins by gamma counting; conditions: in vivo; method in brief: as §1
Lung [19] = assay: Biodistribution in NMRI mouse lung assessed per gram of tissue at 3.7 MBq/mL, iv after 60 mins by gamma counting; conditions: in vivo, 1 h; method in brief: as §1
Heart [20] = assay: Biodistribution in NMRI mouse heart assessed per gram of tissue at 3.7 MBq/mL, iv after 60 mins by gamma counting; conditions: in vivo, 1 h; method in brief: as §1
[21] = Biodistribution in NMRI mouse urine at 3.7 MBq/mL, iv after 2 mins by gamma counting; conditions: in vivo; method in brief: as §1
[22] = Biodistribution in NMRI mouse cerebrum at 3.7 MBq/mL, iv after 2 mins by gamma counting; conditions: in vivo; method in brief: as §1
Stomach [23] = assay: Biodistribution in NMRI mouse stomach at 3.7 MBq/mL, iv after 60 mins by gamma counting; conditions: in vivo, 1 h; method in brief: as §1
Blood [24] = assay: Biodistribution in NMRI mouse blood assessed per gram of tissue at 3.7 MBq/mL, iv after 60 mins by gamma counting; conditions: in vivo, 1 h; method in brief: as §1
Liver [25] = assay: Biodistribution in NMRI mouse liver at 3.7 MBq/mL, iv after 60 mins by gamma counting; conditions: in vivo, 1 h; method in brief: as §1
Liver [26] = assay: Biodistribution in NMRI mouse liver assessed per gram of tissue at 3.7 MBq/mL, iv after 2 mins by gamma counting; conditions: in vivo; method in brief: as §1
Cerebellum [27] = assay: Biodistribution in NMRI mouse cerebellum assessed per gram of tissue at 3.7 MBq/mL, iv after 60 mins by gamma counting; conditions: in vivo, 1 h; method in brief: as §1
Heart [28] = assay: Biodistribution in NMRI mouse heart assessed per gram of tissue at 3.7 MBq/mL, iv after 2 mins by gamma counting; conditions: in vivo; method in brief: as §1
Heart [29] = assay: Biodistribution in NMRI mouse heart at 3.7 MBq/mL, iv after 2 mins by gamma counting; conditions: in vivo; method in brief: as §1
Lung [30] = assay: Biodistribution in NMRI mouse lung at 3.7 MBq/mL, iv after 2 mins by gamma counting; conditions: in vivo
[31] = Biodistribution in NMRI mouse urine at 3.7 MBq/mL, iv after 60 mins by gamma counting; conditions: in vivo, 1 h; method in brief: as §1
Intestine [32] = assay: Biodistribution in NMRI mouse intestine at 3.7 MBq/mL, iv after 2 mins by gamma counting; conditions: in vivo; method in brief: as §1
[33] = Biodistribution in NMRI mouse cerebrum assessed per gram of tissue at 3.7 MBq/mL, iv after 60 mins by gamma counting; conditions: in vivo, 1 h; method in brief: as §1
Stomach [34] = assay: Biodistribution in NMRI mouse stomach at 3.7 MBq/mL, iv after 2 mins by gamma counting; conditions: in vivo; method in brief: as §1
[35] = Biodistribution in NMRI mouse cerebrum at 3.7 MBq/mL, iv after 60 mins by gamma counting; conditions: in vivo, 1 h; method in brief: as §1
Blood [36] = assay: Biodistribution in NMRI mouse blood at 3.7 MBq/mL, iv after 2 mins by gamma counting; conditions: in vivo; method in brief: as §1
[37] = Biodistribution in NMRI mouse spleen/pancreas assessed per gram of tissue at 3.7 MBq/mL, iv after 60 mins by gamma counting; conditions: in vivo, 1 h; method in brief: as §1
Intestine [38] = assay: Biodistribution in NMRI mouse intestine at 3.7 MBq/mL, iv after 60 mins by gamma counting; conditions: in vivo, 1 h; method in brief: as §1

**Q.** With Oc1ccc2nc(-c3ccc([18F])cc3)sc2c1 as the molecule, how does the Drug uptake (Liver [1]) read?
**A.** 11.9 % ID/g

**Q.** What about the Drug uptake [2] of the same molecule?
**A.** 1.2 %ID

**Q.** What about the Drug uptake (Cerebellum [3]) of the same molecule?
**A.** 0.08 %ID

**Q.** And the Drug uptake (Liver [4])?
**A.** 28.1 %ID

**Q.** What about the Drug uptake (Cerebellum [5]) of the same molecule?
**A.** 0.55 %ID

**Q.** What about the Drug uptake (Lung [6]) of the same molecule?
**A.** 28.1 % ID/g

**Q.** And the Drug uptake [7]?
**A.** 0.5 %ID

**Q.** And the Drug uptake (Cerebellum [8])?
**A.** 5.13 % ID/g

**Q.** What about the Drug uptake [9] of the same molecule?
**A.** 4 % ID/g

**Q.** What about the Drug uptake (Blood [10]) of the same molecule?
**A.** 3.3 %ID

**Q.** And the Drug uptake (Kidney [11])?
**A.** 11.8 % ID/g

**Q.** What about the Drug uptake (Kidney [12]) of the same molecule?
**A.** 12.6 % ID/g

**Q.** What about the Drug uptake (Kidney [13]) of the same molecule?
**A.** 7 %ID

**Q.** And the Drug uptake (Blood [14])?
**A.** 4 % ID/g

**Q.** What about the Drug uptake (Kidney [15]) of the same molecule?
**A.** 5.9 %ID

**Q.** What about the Drug uptake (Heart [16]) of the same molecule?
**A.** 0.1 %ID

**Q.** And the Drug uptake (Lung [17])?
**A.** 1.5 %ID

**Q.** What about the Drug uptake [18] of the same molecule?
**A.** 4.7 % ID/g

**Q.** What about the Drug uptake (Lung [19]) of the same molecule?
**A.** 5.5 % ID/g

**Q.** What about the Drug uptake (Heart [20]) of the same molecule?
**A.** 1.3 % ID/g

**Q.** And the Drug uptake [21]?
**A.** 0.1 %ID

**Q.** And the Drug uptake [22]?
**A.** 1.35 %ID

**Q.** And the Drug uptake (Stomach [23])?
**A.** 0.5 %ID

**Q.** And the Drug uptake (Blood [24])?
**A.** 1.3 % ID/g

**Q.** What about the Drug uptake (Liver [25]) of the same molecule?
**A.** 24.6 %ID

**Q.** What about the Drug uptake (Liver [26]) of the same molecule?
**A.** 13.3 % ID/g

**Q.** And the Drug uptake (Cerebellum [27])?
**A.** 0.76 % ID/g

**Q.** What about the Drug uptake (Heart [28]) of the same molecule?
**A.** 5.8 % ID/g

**Q.** What about the Drug uptake (Heart [29]) of the same molecule?
**A.** 0.9 %ID

**Q.** What about the Drug uptake (Lung [30]) of the same molecule?
**A.** 7.6 %ID

**Q.** What about the Drug uptake [31] of the same molecule?
**A.** 11.3 %ID

**Q.** And the Drug uptake (Intestine [32])?
**A.** 7.1 %ID

**Q.** And the Drug uptake [33]?
**A.** 0.57 % ID/g

**Q.** And the Drug uptake (Stomach [34])?
**A.** 1.1 %ID

**Q.** And the Drug uptake [35]?
**A.** 0.16 %ID

**Q.** And the Drug uptake (Blood [36])?
**A.** 10 %ID

**Q.** What about the Drug uptake [37] of the same molecule?
**A.** 1.8 % ID/g

**Q.** What about the Drug uptake (Intestine [38]) of the same molecule?
**A.** 36.7 %ID
